Results reported in ChEMBL document CHEMBL3870320, “Yakushinamides, Polyoxygenated Fatty Acid Amides That Inhibit HDACs and SIRTs, from the Marine Sponge Theonella swinhoei” (J Nat Prod, 2016).

Key:
[1] = target: T1, NAD-dependent protein deacetylase sirtuin-2 (Homo sapiens) (UniProt Q8IXJ6); experiment: Inhibition of recombinant human GST-tagged SIRT2 catalytic domain using Ac-RHKK(Ac)-MCA assessed as formation of amino methyl coumarin from Ac-RHKK(Ac)-MCA and NAD measured after 60 mins by fluorescence analysis
T1 sequence (whole entry): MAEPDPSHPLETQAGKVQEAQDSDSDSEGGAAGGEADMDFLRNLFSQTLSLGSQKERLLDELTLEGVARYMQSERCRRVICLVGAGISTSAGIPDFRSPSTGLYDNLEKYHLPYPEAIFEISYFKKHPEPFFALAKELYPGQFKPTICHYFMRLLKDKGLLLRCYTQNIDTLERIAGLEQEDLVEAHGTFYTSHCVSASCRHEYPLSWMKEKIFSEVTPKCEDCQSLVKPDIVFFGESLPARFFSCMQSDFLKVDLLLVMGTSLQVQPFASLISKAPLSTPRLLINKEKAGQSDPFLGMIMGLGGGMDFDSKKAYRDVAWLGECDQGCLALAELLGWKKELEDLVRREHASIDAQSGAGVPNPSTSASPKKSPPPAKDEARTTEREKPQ
In short: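 Recombinant GST-fused SIRT2 catalytic domain with 100 μM Ac-RHKK(Ac)-MCA and NAD (final 1 mM) in 50 mM Tris-HCl pH 9.0, 4 mM MgCl2, 0.2 mM DTT, 60 min at 37 °C. Trypsin (final 20 mg/mL) then added for 15 min at 37 °C. Released aminomethylcoumarin fluorescence read at ex 370/em 460 nm.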

[2] = target: T2, Protein deacetylase HDAC6 (Homo sapiens) (UniProt Q9UBN7); experiment: Inhibition of human FLAG-tagged HDAC6 expressed in human 293T cells assessed as formation of amino methyl coumarin from Ac-KGLGK(Ac)-MCA measured after 30 mins by fluorescence analysis; type: cell-based
T2 sequence (whole entry): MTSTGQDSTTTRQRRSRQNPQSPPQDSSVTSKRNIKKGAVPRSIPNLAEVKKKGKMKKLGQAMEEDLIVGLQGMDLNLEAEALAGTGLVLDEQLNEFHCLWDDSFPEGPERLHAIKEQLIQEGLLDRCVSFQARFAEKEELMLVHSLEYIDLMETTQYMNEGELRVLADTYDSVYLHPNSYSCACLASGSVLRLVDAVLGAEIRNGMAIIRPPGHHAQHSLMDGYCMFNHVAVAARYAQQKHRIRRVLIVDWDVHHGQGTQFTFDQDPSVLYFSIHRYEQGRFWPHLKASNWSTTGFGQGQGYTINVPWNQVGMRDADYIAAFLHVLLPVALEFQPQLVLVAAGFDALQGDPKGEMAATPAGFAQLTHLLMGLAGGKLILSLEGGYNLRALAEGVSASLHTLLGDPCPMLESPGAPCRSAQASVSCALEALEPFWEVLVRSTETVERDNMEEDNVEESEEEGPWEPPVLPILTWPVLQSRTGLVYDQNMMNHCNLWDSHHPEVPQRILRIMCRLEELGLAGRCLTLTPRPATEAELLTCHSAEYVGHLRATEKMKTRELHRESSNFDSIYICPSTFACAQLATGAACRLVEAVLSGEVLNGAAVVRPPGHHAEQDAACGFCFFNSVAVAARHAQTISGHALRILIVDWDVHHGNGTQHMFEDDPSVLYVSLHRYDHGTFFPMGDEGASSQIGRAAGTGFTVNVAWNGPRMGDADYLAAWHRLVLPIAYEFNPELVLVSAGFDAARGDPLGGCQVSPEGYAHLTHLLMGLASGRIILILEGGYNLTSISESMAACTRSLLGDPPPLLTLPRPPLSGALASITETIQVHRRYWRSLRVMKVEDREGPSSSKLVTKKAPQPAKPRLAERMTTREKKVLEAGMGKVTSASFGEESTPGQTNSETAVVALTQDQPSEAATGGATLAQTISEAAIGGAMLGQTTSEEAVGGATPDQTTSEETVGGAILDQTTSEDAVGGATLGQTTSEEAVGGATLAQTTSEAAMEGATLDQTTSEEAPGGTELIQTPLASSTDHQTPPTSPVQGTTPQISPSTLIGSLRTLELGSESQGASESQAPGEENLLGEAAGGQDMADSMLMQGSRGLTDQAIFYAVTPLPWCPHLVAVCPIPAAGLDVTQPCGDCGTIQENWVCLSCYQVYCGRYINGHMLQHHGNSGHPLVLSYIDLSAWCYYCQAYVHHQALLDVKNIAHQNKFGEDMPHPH

[3] = target: T3, NAD-dependent protein deacetylase sirtuin-1 (Homo sapiens) (UniProt Q96EB6); experiment: Inhibition of recombinant human SIRT1 expressed in Escherichia coli BL21 (DE3) assessed as formation of amino methyl coumarin from Ac-RHKK(Ac)-MCA and NAD measured after 60 mins by fluorescence analysis
T3 sequence (whole entry): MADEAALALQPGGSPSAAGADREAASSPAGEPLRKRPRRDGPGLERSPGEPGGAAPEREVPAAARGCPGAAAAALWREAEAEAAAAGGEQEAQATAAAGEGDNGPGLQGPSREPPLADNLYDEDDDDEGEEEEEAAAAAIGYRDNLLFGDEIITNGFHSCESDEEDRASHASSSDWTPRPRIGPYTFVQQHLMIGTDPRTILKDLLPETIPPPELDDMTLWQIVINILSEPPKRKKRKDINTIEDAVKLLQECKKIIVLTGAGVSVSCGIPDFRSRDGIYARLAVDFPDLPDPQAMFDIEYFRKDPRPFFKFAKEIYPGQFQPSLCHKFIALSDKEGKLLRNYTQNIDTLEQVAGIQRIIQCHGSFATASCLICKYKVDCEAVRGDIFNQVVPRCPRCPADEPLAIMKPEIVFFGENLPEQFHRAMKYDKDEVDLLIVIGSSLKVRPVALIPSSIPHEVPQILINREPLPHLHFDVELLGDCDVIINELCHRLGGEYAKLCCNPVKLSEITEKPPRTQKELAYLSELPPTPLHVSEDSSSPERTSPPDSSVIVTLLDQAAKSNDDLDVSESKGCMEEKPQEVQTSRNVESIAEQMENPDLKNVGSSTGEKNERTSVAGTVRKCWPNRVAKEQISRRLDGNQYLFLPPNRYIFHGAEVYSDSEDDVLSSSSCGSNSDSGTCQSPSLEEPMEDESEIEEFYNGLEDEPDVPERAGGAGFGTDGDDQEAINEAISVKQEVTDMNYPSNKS
In short: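 SIRT1 was expressed from pCold TF in E. coli BL21 (DE3) with 0.3 mM IPTG at 16 °C for 24 h, and the (His)6 protein was purified by nickel affinity then anion exchange. Assay used 100 μM Ac-RHKK(Ac)-MCA and 1 mM NAD (final) in Tris-HCl pH 9.0 buffer for 60 min at 37 °C. Trypsin was added for 15 min, and fluorescence was read at ex 370/em 460 nm.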

[4] = target: Histone deacetylase 4 (Homo sapiens) (UniProt P56524); experiment: Inhibition of human FLAG-tagged HDAC4 expressed in human 293T cells assessed as formation of amino methyl coumarin from Ac-KGLGK(Ac)-MCA measured after 30 mins by fluorescence analysis; type: cell-based
Chain of Histone deacetylase 4 (Homo sapiens) (P56524 whole entry): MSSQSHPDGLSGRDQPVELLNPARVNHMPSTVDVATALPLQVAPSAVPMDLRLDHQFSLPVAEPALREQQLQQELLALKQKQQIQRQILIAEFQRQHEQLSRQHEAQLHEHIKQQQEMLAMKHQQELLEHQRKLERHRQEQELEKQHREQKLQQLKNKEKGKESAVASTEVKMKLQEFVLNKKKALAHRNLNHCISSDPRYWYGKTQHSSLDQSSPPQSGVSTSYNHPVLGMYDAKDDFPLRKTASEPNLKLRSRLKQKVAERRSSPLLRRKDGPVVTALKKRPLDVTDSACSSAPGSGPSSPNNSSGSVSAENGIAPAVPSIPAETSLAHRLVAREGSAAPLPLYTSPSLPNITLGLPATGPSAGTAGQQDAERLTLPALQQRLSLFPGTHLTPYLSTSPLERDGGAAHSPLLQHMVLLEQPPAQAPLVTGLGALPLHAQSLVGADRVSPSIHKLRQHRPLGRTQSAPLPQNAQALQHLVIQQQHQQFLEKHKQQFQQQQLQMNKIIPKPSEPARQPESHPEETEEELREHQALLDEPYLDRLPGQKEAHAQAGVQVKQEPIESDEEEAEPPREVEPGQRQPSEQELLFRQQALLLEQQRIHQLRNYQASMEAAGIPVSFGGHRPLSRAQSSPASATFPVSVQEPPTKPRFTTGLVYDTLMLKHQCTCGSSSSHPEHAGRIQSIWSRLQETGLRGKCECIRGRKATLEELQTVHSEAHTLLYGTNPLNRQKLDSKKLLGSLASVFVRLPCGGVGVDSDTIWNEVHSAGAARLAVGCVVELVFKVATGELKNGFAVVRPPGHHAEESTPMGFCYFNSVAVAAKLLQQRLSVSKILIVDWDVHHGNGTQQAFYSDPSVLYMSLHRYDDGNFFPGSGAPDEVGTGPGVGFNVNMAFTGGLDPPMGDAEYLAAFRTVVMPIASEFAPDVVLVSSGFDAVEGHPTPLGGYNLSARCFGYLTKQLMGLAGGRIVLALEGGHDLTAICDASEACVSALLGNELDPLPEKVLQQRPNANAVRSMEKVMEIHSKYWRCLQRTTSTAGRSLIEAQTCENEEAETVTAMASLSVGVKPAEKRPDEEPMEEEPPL

[5] = target: Histone deacetylase 1 (Homo sapiens) (UniProt Q13547); experiment: Inhibition of human FLAG-tagged HDAC1 expressed in human 293T cells assessed as formation of amino methyl coumarin from Ac-KGLGK(Ac)-MCA measured after 30 mins by fluorescence analysis; type: cell-based
Chain of Histone deacetylase 1 (Homo sapiens) (Q13547 whole entry, the tested form may be a part): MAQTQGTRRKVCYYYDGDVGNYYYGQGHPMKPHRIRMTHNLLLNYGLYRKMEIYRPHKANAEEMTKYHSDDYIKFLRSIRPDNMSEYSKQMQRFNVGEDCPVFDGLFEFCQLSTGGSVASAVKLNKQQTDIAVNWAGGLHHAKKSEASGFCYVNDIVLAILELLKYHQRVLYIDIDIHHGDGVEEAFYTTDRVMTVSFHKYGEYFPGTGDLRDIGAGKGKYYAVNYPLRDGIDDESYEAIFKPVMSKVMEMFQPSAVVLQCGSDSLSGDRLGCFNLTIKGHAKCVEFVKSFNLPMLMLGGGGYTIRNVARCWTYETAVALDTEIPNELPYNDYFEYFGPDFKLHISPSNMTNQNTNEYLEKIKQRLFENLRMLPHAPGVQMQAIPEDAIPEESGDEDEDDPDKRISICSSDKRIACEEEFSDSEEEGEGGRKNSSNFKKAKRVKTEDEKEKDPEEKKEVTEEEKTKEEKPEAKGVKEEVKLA

[6] = target: T4, NAD-dependent protein deacetylase sirtuin-3, mitochondrial (Homo sapiens) (UniProt Q9NTG7); experiment: Inhibition of recombinant human His-tagged SIRT3 (118 to 399 residues) expressed in Escherichia coli BL21 (DE3) assessed as formation of amino methyl coumarin from Ac-VSTPVK(Ac)-MCA and NAD measured after 60 mins by fluorescence analysis
T4 sequence (whole entry): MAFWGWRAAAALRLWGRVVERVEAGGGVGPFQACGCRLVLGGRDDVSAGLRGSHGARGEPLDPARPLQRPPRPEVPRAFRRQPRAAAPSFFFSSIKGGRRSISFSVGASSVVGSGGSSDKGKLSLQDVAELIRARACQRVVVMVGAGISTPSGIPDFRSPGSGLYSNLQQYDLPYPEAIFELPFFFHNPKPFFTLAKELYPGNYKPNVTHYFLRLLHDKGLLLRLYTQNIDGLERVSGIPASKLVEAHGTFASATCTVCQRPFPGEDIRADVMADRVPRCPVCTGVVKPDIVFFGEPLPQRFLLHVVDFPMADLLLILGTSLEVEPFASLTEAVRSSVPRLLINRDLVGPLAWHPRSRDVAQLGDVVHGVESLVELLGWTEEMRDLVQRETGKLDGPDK
In short: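 His-tagged recombinant SIRT3 incubated with 100 μM Ac-VSTPVK(Ac)-MCA and NAD (final 1 mM) in 50 mM Tris-HCl pH 9.0, 4 mM MgCl2, 0.2 mM DTT for 60 min at 37 °C. Trypsin (final 20 mg/mL) was added and the mixture held 15 min more at 37 °C. Fluorescence of freed aminomethylcoumarin measured at ex 370/em 460 nm.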

CCCCCCC[C@@H](C)C[C@@H](O)CCCCCCC[C@@H](CCCC[C@@H](OC(C)=O)[C@@H](OC(C)=O)[C@H](CCCCCCC(=O)N1CCC[C@H]1C(=O)OC)OC(C)=O)OS(=O)(=O)O
IC50 [1]: > 200 µM
IC50 [2]: > 200 µM
IC50 [3]: 16 µM
IC50 [4]: > 200 µM
IC50 [5]: 26 µM
IC50 [6]: 79 µM

CCCCCC[C@@H](C)[C@@H](CCCCCCCC(O)CCCC[C@@H](OC(C)=O)[C@@H](OC(C)=O)[C@H](CCCCCCC(=O)N1CCC[C@H]1C(=O)OC)OC(C)=O)OS(=O)(=O)O (some centres not stated)
IC50 [1]: 150 µM
IC50 [2]: 52 µM
IC50 [3]: 34 µM
IC50 [4]: 75 µM
IC50 [5]: 29 µM
IC50 [6]: 78 µM
